T cruzi inh = inhibitors of intracellular T. cruzi growth, primary screen, luminescence, NIH3T3 host cells; T. cruzi beta-gal in NIH3T3, 90 h; inhibition, % (concentration not given with the values); 1.4% of 300,000 active; AID 1885, 2009;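 active means mean inhibition across valid replicates above about 55%, limit read from the data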;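 further: signal also drops with host cell toxicity which is not excluded here; higher percent means less beta-gal luminescence so fewer parasites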
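Material: NIH/3T3 host cells with β-galactosidase reporter T. cruzi; Input: 5,000 host fibroblasts per well; Medium: DMEM, 2% fetal bovine serum; Compound: 50 nL DMSO compound solution per well; Schedule: 3 h host attachment, then at least 90 h co-culture; Detection: luminescent β-galactosidase signal after 60 min lysis.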
CendR NRP1 mod = modulators of CendR peptide binding to NRP-1, primary screen, biochemical, fluorescence polarization, uHTS. 0.85% of 360,000 active. inhibition, % at 25 µM. AID 602438, 2012. FAM-RPARPAR peptide binding to NRP-1;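 active means inhibition or corrected inhibition above about 18%, plus a signal ratio from 0.5 to 1.5, limit read from the data, passing the limit was not always enough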
Target sequence (O14786 whole entry, looked up): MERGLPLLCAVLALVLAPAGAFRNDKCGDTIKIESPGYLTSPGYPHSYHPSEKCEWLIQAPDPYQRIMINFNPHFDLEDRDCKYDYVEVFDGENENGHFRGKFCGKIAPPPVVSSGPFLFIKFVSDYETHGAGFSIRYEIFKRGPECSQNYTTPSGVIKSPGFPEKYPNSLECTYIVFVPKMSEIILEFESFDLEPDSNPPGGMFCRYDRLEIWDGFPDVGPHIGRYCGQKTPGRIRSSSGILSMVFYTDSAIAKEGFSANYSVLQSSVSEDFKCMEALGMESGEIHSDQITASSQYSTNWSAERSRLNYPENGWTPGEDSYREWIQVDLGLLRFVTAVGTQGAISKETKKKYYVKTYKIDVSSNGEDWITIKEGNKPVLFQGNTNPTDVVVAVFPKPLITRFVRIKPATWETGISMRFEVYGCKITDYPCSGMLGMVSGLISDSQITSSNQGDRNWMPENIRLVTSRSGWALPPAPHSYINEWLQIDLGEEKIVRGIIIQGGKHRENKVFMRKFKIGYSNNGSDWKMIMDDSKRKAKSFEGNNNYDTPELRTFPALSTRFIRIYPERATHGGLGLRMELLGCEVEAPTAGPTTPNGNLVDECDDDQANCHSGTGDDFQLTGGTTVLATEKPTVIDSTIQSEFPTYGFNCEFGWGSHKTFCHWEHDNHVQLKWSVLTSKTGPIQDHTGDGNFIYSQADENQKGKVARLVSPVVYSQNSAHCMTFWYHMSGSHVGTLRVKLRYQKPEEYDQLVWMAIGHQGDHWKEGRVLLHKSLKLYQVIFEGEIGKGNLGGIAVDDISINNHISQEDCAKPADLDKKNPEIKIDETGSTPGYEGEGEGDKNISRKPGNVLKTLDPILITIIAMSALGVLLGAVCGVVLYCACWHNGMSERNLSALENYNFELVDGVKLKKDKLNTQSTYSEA
AI-2 QS mod = Vibrio harveyi AI-2 quorum sensing modulators, primary screen, JMH597 strain, luminescence/OD600 ratio; Vibrio harveyi JMH597 AI-2 luminescence/OD600 ratio, 9 h; stronger effect = lower value; strain lacks LuxN and CqsS sensors; 0 = neutral-control median; activity change, % at 7.5 µM; 0.4% of 300,000 active; in the data active means activity change below about -75%, passing the limit was not always enough;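 further: luminescence divided by OD600 gain over 9 h not by final OD600 alone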
CR mimetic SO = reduction of superoxide in aged yeast, primary screen, HTS; S. cerevisiae aged cells, superoxide DHE fluorescence; stronger effect = lower value; superoxide response (% of plate mean), % at 10 µM; 0.18% of 330,000 active; AID 2690, 2010;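 active means superoxide response under a set limit, about three screen SD below normal, cut at about 65% in these data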;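 further: yeast aged for seven days with compound at 30 °C before DHE staining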
V-ATPase pHluor = regulators of yeast V-ATPase proton pumping, primary screen, pHLuorin cytosolic pH fluorescence. AID 504577, 2011. S. cerevisiae. 0.37% of 350,000 active. response, % at 10 µM; in the data active means response mostly above about 7.3%, no sharp cut-off; inactive means mostly below about 5.4%; further: actives read high
HIF activator = HIF pathway transcriptional activators, primary screen, cell-based, U2OS HRE-luciferase, luminescence; U2OS HRE-luciferase reporter; normalized: DMSO 0%, desferrioxamine 100%; activation, % at 7.5 µM (by protocol); 0.32% of 300,000 active; AID 1910, 2009;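 active means mean activation of at least 10% of the iron chelator positive control signal, with at least half of replicates also reaching 10%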
Numbers stand for hits; . = inactive; ? = inconclusive; / = not tested or not shown. Compounds with a hit are over-represented: about 3% of the library has one in this group of screens.

SMILES	T cruzi inh	CendR NRP1 mod	AI-2 QS mod	CR mimetic SO	V-ATPase pHluor	HIF activator
O=C(Nc1nc(-c2ccc(F)c(F)c2)cs1)c1cc([N+](=O)[O-])ccc1N1CCOCC1	.	.	.	.	.	.
COC(=O)Cc1ccc(NC(=S)NN2CCOCC2)cc1	.	.	.	.	.	.
CCN(CC)CCSc1nnc2c3ccccc3n(Cc3ccccc3)c2n1	69	.	.	.	.	.
O=C(COC(=O)C1CC1)NCCc1ccccc1	/	.	/	.	.	/
COc1ccc(CCNC(=O)COc2cccc(-n3cnnn3)c2)cc1	/	17.7	/	/	.	/
O=C(NCCCN1CCCC1=O)Nc1ccc(Cl)cc1Cl	.	.	.	.	.	.
CCn1cc(CN2CCC(n3nccc3NC(=O)c3ccccc3OC)CC2)cn1	.	.	.	.	.	.
O=C1COc2ccc(C(=O)COC(=O)CCc3ccc(S(=O)(=O)N4CCOCC4)cc3)cc2N1	.	35	.	.	.	.
CCc1cc(C(=O)OC)c(NC(=O)CN2CCN(C(=O)c3ccco3)CC2)s1	.	26	.	.	.	.
COc1cc(NC(=S)NC(=O)c2ccco2)ccc1NC(=O)C(C)C	.	.	.	.	.	.
O=[N+]([O-])c1ccc(OCCCCN2CCCCC2)cc1	.	.	.	.	.	189
CC1(C)CCC(=O)N2CC[C@H]3C[C@H](OC(=O)Nc4ccc5c(c4)OCO5)C[C@@H]1[C@H]32	.	20	.	.	.	.
Cc1nc(C)c(N)c(=O)[nH]1	.	23.9	.	.	.	.
COc1cc(N=c2c([N+](=O)[O-])nn(-c3ccc4c(c3)OCCO4)n2O)cc(OC)c1	.	.	.	.	.	.
Cc1ccccc1NC(=O)Cn1c(C)nc2ccc(NC(=O)C3CC3)cc2c1=O	.	.	.	.	.	.
Cc1ccc(C(C(=O)NC2CCCC2)N(C(=O)CNC(=O)c2ccco2)c2ccccc2)o1 (centres undefined)	.	.	.	.	.	.
O=C(COC(=O)C1=COCCO1)Nc1ccc(OC(F)F)cc1	.	27.1	.	.	.	.
CCN1C(=O)C(CC(=O)Nc2ccc(OC)cc2)N(CCc2ccccc2F)C1=S (centres undefined)	.	.	.	.	.	.
COc1ccc(C(=O)Nc2nnc(CCc3ccccc3)s2)c(OC)c1	.	.	.	.	.	.
CCCCCn1c(=O)[nH]c2cc(C(=O)NCCCN(C)Cc3ccccc3)ccc2c1=O	58	.	.	.	.	.
CCN(Cc1ccncc1)C(=O)c1cc(COc2ccc(C)c(C)c2)on1	56	.	.	.	.	.
NCc1ccc2[nH]c(=O)[nH]c2c1	.	.	.	.	.	.
COc1cccc(CN(C(=O)c2ccccc2)C2CCS(=O)(=O)C2)c1 (centres undefined)	.	.	.	.	29	.
OCCCCNCc1ccc(OCc2ccc(Cl)cc2)cc1	57	.	.	.	.	.
CC(C)c1ccc2oc(=O)cc(CN3CCOCC3)c2c1	.	.	.	.	.	40
SMILES	T cruzi inh	CendR NRP1 mod	AI-2 QS mod	CR mimetic SO	V-ATPase pHluor	HIF activator
C/C(CC(=O)Nc1ccccn1)=N\NC(=O)c1ccc([N+](=O)[O-])cc1Cl	.	.	.	.	.	.
COc1cccc(-c2nc(N3CC(C)CC(C)C3)c3ccccc3n2)c1O (centres undefined)	55	.	.	/	.	.
Cc1cc(CN2CCN(CCC#N)CC2)c(O)c(C2(C)CCCCC2)c1	55	.	/	.	.	.
Fc1ccc(CCn2c(Cn3c(-c4cnccn4)nc4ccccc43)nc3ccccc32)cc1	/	.	/	/	/	/
COc1cc(/C=C/C(=O)c2ccc([N+](=O)[O-])o2)ccc1O	?	.	-175	.	.	.
Cn1cccc1C1Nc2ccccc2NC2=C1C(=O)CC(C)(C)C2 (centres undefined)	.	22	.	.	.	.
O=C(NC1CCCCCC1)c1ccc[nH]c1=S	58	.	.	.	.	.
COc1ccc2[nH]c(C)c(CCN(Cc3cccs3)C(=S)Nc3cccc(F)c3)c2c1	62.9	.	.	.	.	.
Cc1cc(Br)ccc1OCCCCN1CCCCC1	64.1	.	.	.	.	.
O=C(Cn1nnc(-c2ccc(Cl)cc2)n1)NC1CCS(=O)(=O)C1 (centres undefined)	/	.	/	.	.	/
CCC1(C(=O)OC)NC(c2ccco2)C2C(=O)N(c3ccccc3)C(=O)C21 (centres undefined)	.	.	.	.	15	.
COc1ccccc1NC(=O)NCC(=O)Nc1c(C)cccc1C	.	.	.	.	.	.
Cc1cnc(NC(=O)CSc2nnc(COc3c(C)cccc3C)o2)s1	.	.	.	.	.	.
Cc1ccc(C(=O)NCCc2nc3ccccc3[nH]2)cc1[N+](=O)[O-]	58	.	.	.	.	.
CCOC(=O)c1c(C)oc2c1c(C=NCCC(=O)O)c(O)c1ccccc12	.	26.3	.	.	.	.
CCOc1ccc(-c2c(C(=O)N/N=C/c3sccc3C)nnn2-c2nonc2N)cc1	.	24	.	.	.	.
COc1ccc(N2CCN(C(=O)CN(C)S(=O)(=O)c3cc(C)ccc3OC)CC2)cc1	.	.	.	.	.	464.5
Cc1ccc(-n2cccc2C(=O)NS(=O)(=O)c2ccc(C)cc2)cc1	.	.	.	.	.	.
CCCn1nc2cc(C(=O)NCc3ccc4c(c3)OCO4)ccc2c1OCC	.	.	.	.	.	.
COc1ccc(F)cc1S(=O)(=O)n1nnc2ccccc21	.	.	.	.	.	.
CN1c2ccccc2N(C)C1(C)c1ccccc1	62	.	.	.	.	.
COc1cccc(NC(=O)Cc2ccccc2)c1	.	.	.	.	.	.
O=C(Nc1nc(-c2cccc3ccccc23)cs1)c1ccc2c(c1)S(=O)(=O)c1ccccc1C2=O	.	.	.	.	20.7	.
C/C(Cn1nnc([N+](=O)[O-])n1)=N\NC(=O)c1ccc(C)cc1	.	.	.	.	.	.
COc1ccc(S(=O)(=O)NCC(=O)N(CC(=O)NCc2ccco2)Cc2ccccc2)cc1	.	.	.	.	.	.
N#Cc1c(C(F)(F)F)cc(-c2ccco2)nc1SCc1ccncc1	61.5	.	.	.	.	.
O=C(COc1ccccc1)NC(=S)Nc1cccc2c(O)cccc12	/	.	/	/	.	/
